The record followed here is ChEMBL document CHEMBL3627612, “Hirsutinolide Series Inhibit Stat3 Activity, Alter GCN1, MAP1B, Hsp105, G6PD, Vimentin, TrxR1, and Importin α-2 Expression, and Induce Antitumor Effects against Human Glioma” (J Med Chem, 2015).

Calls of active or inactive are those of the source. The rule behind the calls is not given here.

The target in data set [1] is T1, Signal transducer and activator of transcription 3 (Homo sapiens, UniProt P40763). The data set is described as follows: Inhibition of Stat3 phosphorylation in human U251MG cells transfected with Stat3 flag-tagged N-terminal domain at 5 uM after 1.5 hrs by immunoblot analysis. The format is cell-based. Conditions: U-251. The procedure, abridged:
(§1)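 U251MG cells transiently transfected with 7.5–21 μg FLAG-Stat3 NTD, CCD, DBD or CTD plasmid, or pcDNA3 mock. Re-seeded 24 h later; after another 18 h, treated with or without 5 μM compound for 1.5 h. Whole-cell lysates immunoblotted for FLAG, pY705Stat3, Stat3, GAPDH. 0.025% DMSO control. Representative of 2 independent determinations.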

The target of data set [2] is T1, Signal transducer and activator of transcription 3. The data set is described as follows: Inhibition of Stat3 activity in human U251MG cells assessed as decrease in c-Myc expression at 5 uM after 24 hrs by immunoblot analysis. The format is cell-based. Particulars: U-251. The procedure, abridged:
(§2)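 U251MG cells treated with 5 μM compound for 0–24 h. Whole-cell lysates immunoblotted for pStat3, Stat3, c-Myc, Bcl-2, Bcl-xL, Mcl-1, GAPDH. Control was 0.025% DMSO.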

Data set [3] in a line: Cytotoxicity against mouse NIH/3T3 cells after 72 hrs by cyquant cells. The format is cell-based. Conditions: NIH3T3, 72 h. An outline of the steps:
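CyQuant proliferation assay after 72 h compound exposure of cultured cells; relative viability normalized to DMSO-treated control; IC50 values derived. Glioma lines grown in RPMI or DMEM with 10% FBS and 1% nonessential amino acids.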

Data set [4] addresses T1, Signal transducer and activator of transcription 3. The data set is described as follows: Inhibition of Stat3 activity in human U251MG cells assessed as decrease in Bcl-xl expression at 5 uM after 24 hrs by immunoblot analysis. The format is cell-based. Conditions: U-251. An outline of the steps: as §2
Data set [5] has the same target. The data set is described as follows: Inhibition of Stat3 phosphorylation in human U251MG cells transfected with Stat3 flag-tagged DNA-binding domain at 5 uM after 1.5 hrs by immunoblot analysis. Type of data set: cell-based. Particulars: U-251. The procedure, abridged:
as §1

Data set [6] can be described thus: Decrease in TxR1 cytoplasmic isoform 3 expression in human U251MG cells at 5 uM for 1 hr by mass spectrometry relative to control. Type of data set: functional, cell-based. Conditions: U-251. An outline of the steps: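 Global proteomic mass spectrometry of lysates from U251MG cells treated 1 h with 5 μM compound; protein levels expressed relative to DMSO-treated cells.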

Data set [7] in a line: Cell cycle arrest in human U251MG cells assessed as accumulation at G2/M phase at 5 uM for 15 hrs by flow cytometry. Particulars: U-251. The format is functional, cell-based.
For data set [8], the target named is Signal transducer and activator of transcription 3 (Mus musculus) (UniProt P42227). The data set is described as follows: Inhibition of Stat3 dimer DNA binding activity in mouse NIH3T3/vSrc nuclear extract at 10 uM preincubated for 30 mins followed by addition of radiolabeled probe hSIE for 30 mins by EMSA in presence of 50 uM Cys.
Signal transducer and activator of transcription 3 (Mus musculus), sequence (P42227 whole entry): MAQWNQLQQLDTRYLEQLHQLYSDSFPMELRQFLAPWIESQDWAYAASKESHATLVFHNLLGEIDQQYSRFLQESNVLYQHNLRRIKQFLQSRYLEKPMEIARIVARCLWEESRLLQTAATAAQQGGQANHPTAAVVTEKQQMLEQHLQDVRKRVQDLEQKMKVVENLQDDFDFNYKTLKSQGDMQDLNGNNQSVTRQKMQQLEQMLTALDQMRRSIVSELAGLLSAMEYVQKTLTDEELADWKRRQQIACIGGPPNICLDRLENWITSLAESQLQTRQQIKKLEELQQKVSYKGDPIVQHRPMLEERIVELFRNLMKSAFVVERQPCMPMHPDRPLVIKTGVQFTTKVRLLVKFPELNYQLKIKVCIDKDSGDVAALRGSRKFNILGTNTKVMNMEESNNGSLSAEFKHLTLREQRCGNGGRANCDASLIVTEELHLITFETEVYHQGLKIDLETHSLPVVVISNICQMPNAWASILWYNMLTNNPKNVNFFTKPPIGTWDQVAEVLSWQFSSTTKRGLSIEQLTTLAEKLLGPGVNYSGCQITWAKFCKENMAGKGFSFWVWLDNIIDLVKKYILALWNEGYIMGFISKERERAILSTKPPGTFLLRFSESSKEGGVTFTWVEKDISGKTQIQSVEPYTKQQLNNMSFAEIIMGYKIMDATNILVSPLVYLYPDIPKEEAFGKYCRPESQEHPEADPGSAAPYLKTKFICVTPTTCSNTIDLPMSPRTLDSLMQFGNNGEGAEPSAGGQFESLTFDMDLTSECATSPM
Data set [9] deals with Stalled ribosome sensor GCN1 (Homo sapiens) (UniProt Q92616). The data set is described as follows: Decrease in GCN1 expression in human U251MG cells at 5 uM for 1 hr by mass spectrometry relative to control. The format is functional, cell-based. Particulars: U-251. The procedure, abridged: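 U251MG cells treated 1 h with 5 μM compound; whole-cell lysates analyzed by global proteomics mass spectrometry; protein levels expressed relative to DMSO-treated cells.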
Stalled ribosome sensor GCN1 (Homo sapiens), sequence (Q92616 whole entry): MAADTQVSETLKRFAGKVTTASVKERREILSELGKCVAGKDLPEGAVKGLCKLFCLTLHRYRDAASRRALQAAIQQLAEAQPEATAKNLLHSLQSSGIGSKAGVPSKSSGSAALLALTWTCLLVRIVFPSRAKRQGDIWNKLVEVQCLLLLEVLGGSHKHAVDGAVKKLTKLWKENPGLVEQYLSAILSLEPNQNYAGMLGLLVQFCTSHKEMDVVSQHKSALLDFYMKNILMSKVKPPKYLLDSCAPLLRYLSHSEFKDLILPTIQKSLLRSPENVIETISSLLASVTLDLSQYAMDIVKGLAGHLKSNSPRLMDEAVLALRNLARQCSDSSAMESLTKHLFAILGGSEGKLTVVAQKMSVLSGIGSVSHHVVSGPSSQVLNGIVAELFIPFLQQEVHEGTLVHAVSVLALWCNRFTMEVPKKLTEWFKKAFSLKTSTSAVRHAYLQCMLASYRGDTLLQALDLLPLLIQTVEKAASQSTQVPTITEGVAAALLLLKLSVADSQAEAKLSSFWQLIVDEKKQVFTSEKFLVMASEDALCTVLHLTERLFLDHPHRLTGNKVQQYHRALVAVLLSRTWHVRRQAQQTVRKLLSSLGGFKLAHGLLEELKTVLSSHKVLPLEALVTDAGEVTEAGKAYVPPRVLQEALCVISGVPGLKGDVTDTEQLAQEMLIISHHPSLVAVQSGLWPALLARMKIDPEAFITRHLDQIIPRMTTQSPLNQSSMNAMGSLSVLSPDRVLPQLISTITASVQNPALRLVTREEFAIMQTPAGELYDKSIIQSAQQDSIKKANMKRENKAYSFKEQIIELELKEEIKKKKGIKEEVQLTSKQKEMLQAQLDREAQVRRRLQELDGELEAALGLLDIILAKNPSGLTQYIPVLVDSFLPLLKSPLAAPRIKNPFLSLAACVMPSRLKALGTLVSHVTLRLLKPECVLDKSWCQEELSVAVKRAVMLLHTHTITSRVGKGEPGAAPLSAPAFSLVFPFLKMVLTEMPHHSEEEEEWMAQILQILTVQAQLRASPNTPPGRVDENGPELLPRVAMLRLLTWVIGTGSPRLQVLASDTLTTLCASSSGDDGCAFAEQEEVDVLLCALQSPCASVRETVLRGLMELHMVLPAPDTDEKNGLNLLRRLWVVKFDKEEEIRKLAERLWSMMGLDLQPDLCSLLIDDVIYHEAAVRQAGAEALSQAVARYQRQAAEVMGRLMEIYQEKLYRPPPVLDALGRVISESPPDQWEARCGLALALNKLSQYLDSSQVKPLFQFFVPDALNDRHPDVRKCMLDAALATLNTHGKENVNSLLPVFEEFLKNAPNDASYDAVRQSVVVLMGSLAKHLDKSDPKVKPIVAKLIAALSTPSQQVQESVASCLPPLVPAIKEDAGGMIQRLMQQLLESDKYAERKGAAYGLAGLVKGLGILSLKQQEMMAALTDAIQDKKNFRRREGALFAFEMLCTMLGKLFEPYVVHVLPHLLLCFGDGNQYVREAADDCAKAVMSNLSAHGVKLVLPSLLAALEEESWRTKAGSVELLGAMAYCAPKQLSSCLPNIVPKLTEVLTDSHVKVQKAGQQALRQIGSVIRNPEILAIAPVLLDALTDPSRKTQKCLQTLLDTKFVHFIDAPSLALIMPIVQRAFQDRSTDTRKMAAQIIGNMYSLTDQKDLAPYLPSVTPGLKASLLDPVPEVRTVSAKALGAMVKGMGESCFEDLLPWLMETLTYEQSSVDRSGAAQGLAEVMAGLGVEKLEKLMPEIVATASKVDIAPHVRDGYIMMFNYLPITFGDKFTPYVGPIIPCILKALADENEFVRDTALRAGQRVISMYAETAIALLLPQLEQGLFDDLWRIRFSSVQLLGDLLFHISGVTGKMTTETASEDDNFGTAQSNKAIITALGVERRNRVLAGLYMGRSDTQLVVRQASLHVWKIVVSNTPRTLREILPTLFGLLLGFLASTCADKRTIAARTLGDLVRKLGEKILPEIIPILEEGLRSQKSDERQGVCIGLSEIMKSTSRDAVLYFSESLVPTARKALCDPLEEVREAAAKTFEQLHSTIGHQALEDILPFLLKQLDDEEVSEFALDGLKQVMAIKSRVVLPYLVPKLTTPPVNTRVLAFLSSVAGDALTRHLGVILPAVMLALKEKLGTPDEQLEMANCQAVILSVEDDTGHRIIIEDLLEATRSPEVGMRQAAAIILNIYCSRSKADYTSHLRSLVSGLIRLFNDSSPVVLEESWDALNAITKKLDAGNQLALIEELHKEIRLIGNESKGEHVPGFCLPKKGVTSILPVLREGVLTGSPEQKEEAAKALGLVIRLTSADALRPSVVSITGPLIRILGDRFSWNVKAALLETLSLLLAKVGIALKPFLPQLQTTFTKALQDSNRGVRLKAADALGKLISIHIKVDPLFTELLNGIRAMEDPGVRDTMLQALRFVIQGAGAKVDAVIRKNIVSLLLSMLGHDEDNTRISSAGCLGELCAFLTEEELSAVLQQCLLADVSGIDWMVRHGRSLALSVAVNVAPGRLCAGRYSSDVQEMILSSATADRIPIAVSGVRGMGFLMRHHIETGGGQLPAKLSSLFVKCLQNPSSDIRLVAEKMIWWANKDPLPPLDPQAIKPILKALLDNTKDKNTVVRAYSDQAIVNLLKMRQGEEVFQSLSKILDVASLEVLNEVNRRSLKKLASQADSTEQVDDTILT

A short description of data set [10]: Cytotoxicity against mouse V-Src -transformed NIH/3T3 cells at 1 uM by trypan blue exclusion with phase contrast microscopy. Type of data set: cell-based. Conditions: nih3t3, 1 µM.

T1 sequence (P40763 whole entry, the tested form may be a part): as the sequence (P42227 whole entry) above, with D760E counted along it

With `C/C=C(\C)C(=O)O[C@H]1C[C@@H](C)[C@]2(O)CC[C@](C)(/C=C3/OC(=O)C(COC(C)=O)=C31)O2`, the inhibition entry in [1], in data set [2] and in [4] was “Active” each time. For the same compound, the IC50 in data set [3] worked out at 2 µM. Besides, the inhibition result in data set [5] is “inactive”.
Regarding `C/C=C(\C)C(=O)OCC1=C2/C(=C\[C@@]3(C)CC[C@](O)(O3)[C@H](C)C[C@@H]2O)OC1=O`, the fold change (FC) in [6] was 0.305; in data set [9], 0.555. Besides, the result in [7] was Active. For the same compound, the inhibition entry in data set [8] was “Active”. In addition, the Activity result in [10] is “Toxic”.
